Calls of active or inactive are those of the source. No cut-off for these calls is given here.

Here are results for 1 compound from ChEMBL document CHEMBL1157559, “Synthesis and biological evaluation of novel pyrazolyl-2,4-thiazolidinediones as anti-inflammatory and neuroprotective agents” (Bioorg Med Chem, 2010).

Data set [1] concerns SH-SY5Y. Nature of the data set: Antineurotoxicity in human SH-SY5Y cells assessed as inhibition human THP1 cell supernatant-induced cytotoxicity compound pretreated 24 to 48 hrs to THP1 cells measured after 72 hrs of supernatant addition. The class given is functional, cell-based. An outline of the steps:
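THP-1 cells in DMEM-F12 with 5% FBS, pretreated 15 min with compound or DMSO, then stimulated with LPS 0.5 µg/mL plus IFN-γ 150 U/mL for 24 or 48 h. Cell-free supernatant transferred to SH-SY5Y cells plated 24 h earlier. After 72 h, viability by LDH release and MTT. IC50 from curves of at least three independent experiments.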

Data set [2] deals with Rattus norvegicus. Nature of the data set: Gastrointestinal toxicity in Wistar albino rat assessed as hyperemia at 100 mg/kg/day, po administered twice daily for 3 days. Also noted: route oral. Type of data set: organism-based. Conditions: in vivo, 72 h. An outline of the steps: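 Male rats 180–200 g, groups of five, fasted 12 h with water available. Compounds given orally as two equal doses at 0 and 12 h, 100 mg/kg per day, for three successive days; vehicle control 1% gum acacia. Rats killed 6 h after last dose. Stomach opened along greater curvature, washed with cold saline and inspected under 3× lens for hyperemia, hemorrhage, erosions or ulcers.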

For a further data set, the system named is THP-1. Nature of the data set: Inhibition of MCP1 release in human THP1 cells after 24 hrs by ELISA. The class given is functional, cell-based. An outline of the steps: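 THP-1 cells pretreated 15 min with compound, then stimulated with LPS 0.5 µg/mL plus IFN-γ 150 U/mL. After 24 h, MCP-1 (ng/mL) measured in cell-free medium by ELISA.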
A general note: An ELISA detects its analyte on a solid surface through an enzyme-linked reagent.

A short description of data set [3]: Acute toxicity in po dosed Swiss albino mouse after 24 hrs. The class given is organism-based. The conditions noted are these: in vivo, read-out: ALD50. An outline of the steps: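 Four groups of five Swiss albino mice (20–30 g), fasted 24 h beforehand, given compounds orally at graded doses of 0–300 mg/kg. Mortality recorded at each dose level after 24 h to estimate the acute lethal dose (ALD50).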

The test system of data set [4] is SH-SY5Y. Nature of the data set: Neuroprotective activity in human SH-SY5Y cells assessed as inhibition of H2O2-induced cytotoxicity after 72 hrs by LDH assay. Type of data set: functional, cell-based. An outline of the steps: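 SH-SY5Y cells plated in DMEM-F12 with 5% FBS. After 24 h, medium replaced with medium containing H2O2 (500 µM in methods, 250 µM in figure legend), and compound added directly at that time. Cell death measured by LDH release 72 h later.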

Data set [5] concerns Rattus norvegicus. Nature of the data set: Antiinflammatory activity in Wistar albino rat acute inflammatory model assessed as inhibition of formalin-induced paw edema at 20 mg/kg, po administered 1 hr before formalin challenge measured after 4 hrs by plethysmometer relative to control. Type of data set: functional. Details: scale not given: the % may be the effect or the level left. An outline of the steps: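 Male Wistar rats, 180–200 g, groups of five. Test compound 20 mg/kg po; 1 h later 0.1 mL 2% formalin injected subplantar into left hind paw under light ether anesthesia. Paw volume by water plethysmometer at 0 and 1, 2, 3, 4 h after formalin. % inhibition = (Vt−V0)control minus (Vt−V0)treated, divided by (Vt−V0)control ×100. Mean ± SEM, ANOVA with Student–Newman–Keuls.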

In data set [6] the test system is SH-SY5Y. Nature of the data set: Neuroprotective activity in human SH-SY5Y cells assessed as inhibition of LPS, IFN-gamma-stimulated THP1 cellular supernatant-induced cytotoxicity after 72 hrs by LDH assay. The class given is functional, cell-based. An outline of the steps: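 SH-SY5Y cells plated 24 h, then medium replaced with supernatant from THP-1 cells stimulated with LPS + IFN-γ for 48 h. Compound added directly to the SH-SY5Y cells at the time of transfer. Cell death measured by LDH release after 72 h; 4–6 independent experiments.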

Usually IC50 stands for the concentration at which inhibition is half-maximal. Turning to `O=C1NC(=O)/C(=C/c2cn(-c3ccc([N+](=O)[O-])cc3)nc2-c2ccc(Cl)cc2)S1`, the IC50 in the data set on SH-SY5Y [1] came to 2000 nM. For the same compound, the values for the Activity result in the data set with Rattus norvegicus [2] and in the data set with Rattus norvegicus [5] were “Non-toxic” and 68%, respectively. Besides, the inhibition entry in the data set on THP-1, in the data set on SH-SY5Y [4] and with SH-SY5Y [6] was “inactive” throughout. In addition, the LD50 at 24 h in data set [3] was > 300 mg/kg.
